# Measured values reported in ChEMBL document CHEMBL4138042, “A Scaffold Merging Approach to Hsp90 C-terminal Inhibition: Synthesis and Evaluation of a Chimeric Library” (Medchemcomm, 2017).
# Activity calls are given as the source filed them. The calls are words filed in the database; no cut-off is given here.
# How the values were obtained:
# MCF7 [1] = experiment: Antiproliferative activity in human MCF7 cells incubated for 72 hrs by MTS/PMS cell proliferation assay; type: functional, cell-based; conditions: MCF7, 72 h
# How it was run: (§1)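 Values are mean ± SD of at least three separate experiments, each run in triplicate.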
# SK-BR-3 = experiment: Antiproliferative activity in human SKBR3 cells incubated for 72 hrs by MTS/PMS cell proliferation assay; type: functional, cell-based; conditions: SK-BR-3, 72 h; how it was run: as §1
# [2] = target: T1, Heat shock protein HSP90 (Homo sapiens) (UniProt P07900+P08238); experiment: Inhibition of HSP90 in human MCF7 cells assessed as reduction in CDK4 protein level incubated for 24 hrs by Western blotting method; type: cell-based
# How it was run: (§2)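 Treated MCF-7 cells were analysed by western blot for the Hsp90 clients HER2, CDK4, ER-α and cyclin D1. Actin served as the Hsp90-independent control protein.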
# MCF7 [3] = experiment: Induction of heat shock response in human MCF7 cells assessed as effect on Hsp90 protein levels at antiproliferative 0.5 and 10 fold IC50 incubated for 24 hrs by Western blotting method; type: cell-based; conditions: mcf7, 24 h
# [4] = target: T1, Heat shock protein HSP90 (Homo sapiens); experiment: Inhibition of HSP90 in human MCF7 cells assessed as reduction in HER2 protein level incubated for 24 hrs by Western blotting method; type: cell-based; how it was run: as §2
# [5] = target: T1, Heat shock protein HSP90 (Homo sapiens); experiment: Inhibition of HSP90 in human MCF7 cells assessed as reduction in ERalpha protein level incubated for 24 hrs by Western blotting method; type: cell-based; how it was run: as §2
# MCF7 [6] = experiment: Induction of heat shock response in human MCF7 cells assessed as effect on Hsp70 protein levels at 0.5 and 10 fold antiproliferative IC50 incubated for 24 hrs by Western blotting method; type: cell-based; conditions: mcf7, 24 h
# [7] = target: T1, Heat shock protein HSP90 (Homo sapiens); experiment: Inhibition of HSP90 in human PC3-MM2 cells expressing luciferase assessed as reduction in heat-denatured lucifearse refolding incubated for 1 hr by luciferase rematuration assay; type: cell-based
# How it was run: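 PC3-MM2 cells expressing firefly luciferase were heated to denature luciferase, then incubated with DMSO or test compound. Luciferase activity was then measured to gauge refolding. Read-out is RLU relative to DMSO, given as mean ± SD of at least two separate experiments run in triplicate.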
# [8] = target: T1, Heat shock protein HSP90 (Homo sapiens); experiment: Inhibition of HSP90 in human MCF7 cells assessed as reduction in cyclin D1 protein level incubated for 24 hrs by Western blotting method; type: cell-based; how it was run: as §2
# MCF7 [9] = experiment: Effect on actin protein expression in human MCF7 cells at 0.5 and 10 fold antiproliferative IC50 incubated for 24 hrs by Western blotting method; type: cell-based; conditions: mcf7, 24 h; how it was run: as §2
# [10] = Inhibition of full length chicken Hsp90beta (1 to 728 amino acids); set-up: species or system Gallus gallus
Structure (SMILES),EC50 (MCF7 [1]) [µM],EC50 (SK-BR-3) [µM],inhibition [7],further results
COc1cccc(-c2cc(C(=O)Nc3ccc(-c4ccc(OC5CCN(C)CC5)cc4-c4cccc(F)c4)cc3)ccc2OC)c1,2.1,4.2,,
CN1CCC(Oc2ccc(-c3cccc(NC(=O)c4ccc(C(C)(C)C)cc4)c3)c(-c3cccc(C(F)(F)F)c3)c2)CC1,2.8,1.8,,
COc1cccc(-c2cc(C(=O)Nc3cccc(-c4ccc(OC5CCN(C)CC5)cc4-c4cccc(F)c4)c3)ccc2OC)c1,4.2,4.1,,
CN1CCC(Oc2ccc(-c3ccc(NC(=O)c4ccc(C(C)(C)C)cc4)cc3)c(-c3cccc(F)c3)c2)CC1,4.2,4.2,,
CN1CCC(Oc2ccc(-c3cccc(NC(=O)c4ccc(Br)cc4)c3)c(-c3cccc(C(F)(F)F)c3)c2)CC1,3.9,3,Active,inhibition [2]: Dose-dependent effect; Activity (MCF7 [3]): Non-Toxic; inhibition [4]: Dose-dependent effect; inhibition [5]: Dose-dependent effect; Activity (MCF7 [6]): Non-Toxic; inhibition [8]: Dose-dependent effect; Activity (MCF7 [9]): Non-Toxic
CC(=O)Oc1ccc(C(=O)Nc2cccc(-c3ccc(OC4CCN(C)CC4)cc3-c3cccc(C(F)(F)F)c3)c2)cc1CC=C(C)C,3,2.9,,
CN1CCC(Oc2ccc(-c3cccc(NC(=O)c4cn(Cc5ccc([N+](=O)[O-])cc5)nn4)c3)c(-c3cccc(C(F)(F)F)c3)c2)CC1,2,1.9,Active,
COc1cccc(-c2cc(C(=O)NCCc3ccc(OC4CCN(C)CC4)cc3-c3cccc(C(F)(F)F)c3)ccc2OC)c1,2.7,3.5,,
CC(=O)Oc1ccc(C(=O)Nc2ccc(-c3ccc(OC4CCN(C)CC4)cc3-c3cccc(C(F)(F)F)c3)cc2)cc1CC=C(C)C,2.6,2.3,,
CN1CCC(Oc2ccc(-c3ccc(NC(=O)c4ccc(C(C)(C)C)cc4)cc3)c(-c3cccc(C(F)(F)F)c3)c2)CC1,3,2.4,,
CN1CCC(Oc2ccc(-c3ccc(NC(=O)c4ccc(Br)cc4)cc3)c(-c3cccc(C(F)(F)F)c3)c2)CC1,3.4,3.5,Active,inhibition [2]: Dose-dependent effect; Activity (MCF7 [3]): Non-Toxic; inhibition [4]: Dose-dependent effect; inhibition [5]: Dose-dependent effect; Activity (MCF7 [6]): Non-Toxic; inhibition [8]: Dose-dependent effect; Activity (MCF7 [9]): Non-Toxic
CN1CCC(Oc2ccc(-c3ccc(NC(=O)c4ccc(Br)cc4)cc3)c(-c3cccc(F)c3)c2)CC1,5.1,5.2,Active,
CN1CCC(Oc2ccc(-c3cccc(NC(=O)c4cn(Cc5ccc(C(C)(C)C)cc5)nn4)c3)c(-c3cccc(C(F)(F)F)c3)c2)CC1,3,3,inactive,
CN1CCC(Oc2ccc(-c3cccc(NC(=O)c4ccc(C(C)(C)C)cc4)c3)c(-c3cccc(F)c3)c2)CC1,5.2,6.2,,
COc1cccc(-c2cc(C(=O)Nc3ccc(-c4ccc(OC5CCN(C)CC5)cc4-c4cccc(C(F)(F)F)c4)cc3)ccc2OC)c1,2.2,1.8,,
CN1CCC(Oc2ccc(-c3ccc(NC(=O)c4cn(Cc5ccc(C(C)(C)C)cc5)nn4)cc3)c(-c3cccc(C(F)(F)F)c3)c2)CC1,5,4.4,inactive,
COc1ccc(Cn2cc(C(=O)Nc3cccc(-c4ccc(OC5CCN(C)CC5)cc4-c4cccc(C(F)(F)F)c4)c3)nn2)cc1,4,4,Active,
CN1CCC(Oc2ccc(-c3ccc(NC(=O)c4cn(Cc5ccccc5)nn4)cc3)c(-c3cccc(C(F)(F)F)c3)c2)CC1,2.9,2.2,Active,
COc1ccc(Cn2cc(C(=O)Nc3ccc(-c4ccc(OC5CCN(C)CC5)cc4-c4cccc(C(F)(F)F)c4)cc3)nn2)cc1,0.9,0.5,Active,
CN1CCC(Oc2ccc(-c3ccc(NC(=O)c4cn(Cc5ccc([N+](=O)[O-])cc5)nn4)cc3)c(-c3cccc(C(F)(F)F)c3)c2)CC1,1,0.8,Active,
COc1cccc(-c2cc(C(=O)Nc3cccc(-c4ccc(OC5CCN(C)CC5)cc4-c4cccc(C(F)(F)F)c4)c3)ccc2OC)c1,2.3,1.9,,
CN1CCC(Oc2ccc(-c3cccc(NC(=O)c4ccc(Br)cc4)c3)c(-c3cccc(F)c3)c2)CC1,5.6,5.9,Active,
CO[C@@H]1[C@@H](OC(N)=O)[C@@H](O)[C@H](Oc2ccc3c(O)c(NC(=O)c4ccc(O)c(CC=C(C)C)c4)c(=O)oc3c2C)OC1(C)C [NOVOBIOCIN],,,,EC50 [10]: 700 µM
CC(=O)Oc1ccc(C(=O)Nc2cccc(-c3ccc(OC4CCN(C)CC4)cc3-c3cccc(F)c3)c2)cc1CC=C(C)C,4.4,3.3,,
CN1CCC(Oc2ccc(-c3cccc(NC(=O)c4cn(Cc5ccccc5)nn4)c3)c(-c3cccc(C(F)(F)F)c3)c2)CC1,1.7,2.2,Active,inhibition [2]: Dose-dependent effect; Activity (MCF7 [3]): Non-Toxic; inhibition [4]: Dose-dependent effect; inhibition [5]: Dose-dependent effect; Activity (MCF7 [6]): Non-Toxic; inhibition [8]: Dose-dependent effect; Activity (MCF7 [9]): Non-Toxic
COc1cccc(-c2cc(C(=O)Nc3cccc(-c4ccc(OC5CCN(C)CC5)cc4)c3)ccc2OC)c1,1.6,1.5,,
CC(=O)Oc1ccc(C(=O)Nc2ccc(-c3ccc(OC4CCN(C)CC4)cc3-c3cccc(F)c3)cc2)cc1CC=C(C)C,3.3,3.2,,
